Our source for the Tm and folding enthalpy values is the array DNA melting data of Ke et al. (doi:10.1101/2024.01.08.574731).

The nature of data set [1]: melting temperature; fluorescence melt of hairpins on a sequencing array, two-state fit, raised by 9.35 °C to match UV melts. As to conditions: sodium 0.088 M. The essentials: (§1)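 Folding enthalpy and melting temperature come from bootstrapped two-state fits to Cy3 fluorescence of library hairpins carrying annealed Cy3 and quencher oligos on a sequenced MiSeq flow cell. Imaging was done in 50 mM Na-HEPES pH 8.0, 25 mM NaCl, stepping by 2.5 °C up to 60 °C, and signals were normalised to pre-quench Cy3 and to control constructs. Results of four replicates were combined by inverse variance, and fitted temperatures were raised by 9.35 °C to match UV melts.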

The nature of data set [2]: folding enthalpy; higher = less favourable; fluorescence melt of hairpins on a sequencing array, two-state fit. As to conditions: sodium 0.088 M. The essentials: as §1

Regarding GTAAACGGAAACGTCTAC (((.(((....))).))), the Tm in data set [1] stood at 29 °C. For the same sequence, the folding enthalpy in data set [2] was -21.2 kcal/mol.
Take GTAAACGGAAACGTTCAC ((.((((....)))).)): the Tm in data set [1] is 32.4 °C. Moreover, in data set [2], the folding enthalpy is -23.6 kcal/mol.
For the sequence GTAAAGCGAAAGCTTAC (((.(((....)))))), in data set [1], the Tm amounted to 42.6 °C. For the same sequence, the folding enthalpy in data set [2] is -12.8 kcal/mol.
In the case of GTAAAGGAAACTTTAC ((((((....)))))), the Tm in data set [1] was found to be 40.6 °C. Further, the folding enthalpy in data set [2] is -32.6 kcal/mol.
With GTAAAGGGAAACCTTTAC (((((((....))))))), the Tm in data set [1] came to 51.3 °C. Also, the folding enthalpy in data set [2] is -41 kcal/mol.
For GTAACAGAAATGTTAC ((((((....)))))), the Tm in data set [1] turned out to be 45.7 °C. Moreover, the folding enthalpy in data set [2] was -32.8 kcal/mol.
As to GTAACAGGAAACTGTTAC (((((((....))))))), in data set [1], the Tm came out at 55.4 °C. In addition, the folding enthalpy in data set [2] is -43.6 kcal/mol.
GTAACCCGAAAGGGGTAC (((.(((....))).))): the Tm in data set [1] stood at 57.6 °C. In data set [2], the folding enthalpy was -30.9 kcal/mol.
Take GTAACCGAAAGGTAATAC ((((((....)))..))): in data set [1], the Tm was 23.8 °C. The folding enthalpy in data set [2] was -11.9 kcal/mol.
For GTAACCGAAAGGTACTAC ((((((....)))..))), the Tm in data set [1] stood at 40.8 °C. In data set [2], the folding enthalpy is -16.9 kcal/mol.
For the sequence GTAACCGAAAGGTATAC ((((((....))).))), the Tm in data set [1] is 35.2 °C. The folding enthalpy in data set [2] was -14.9 kcal/mol.
Turning to GTAACCGAAAGGTGTTAC ((((((....)))..))), the Tm in data set [1] is 35 °C. In data set [2], the folding enthalpy was -12.6 kcal/mol.
Take GTAACCGGAAACGATTAC ((((.((....)).)))): in data set [1], the Tm came to 36.4 °C. Further, in data set [2], the folding enthalpy is -25.3 kcal/mol.
On to GTAACGCGAAAGCGTAC (((.(((....)))))), for which, in data set [1], the Tm was found to be 49 °C. Moreover, the folding enthalpy in data set [2] was -10.6 kcal/mol.
Regarding GTAACGGCGAAAGCCTAC (((..(((....)))))), in data set [1], the Tm is 20.7 °C. Also, the folding enthalpy in data set [2] was -9.07 kcal/mol.
For GTAACTCGAAAGAGCTAC (((.(((....))).))) the same measures were 41.9 °C and -29.2 kcal/mol.
As for GTAACTGGAAACAGTCAC ((.((((....)))).)), the Tm in data set [1] came to 34.8 °C. In data set [2], the folding enthalpy is -17 kcal/mol.
For the sequence GTAAGAGGAAACCCTTAC (((((.(....).))))), the Tm in data set [1] is 31.4 °C. In addition, the folding enthalpy in data set [2] is -19.6 kcal/mol.
As to GTAAGCGAAAGCTCGTAC ((((((....)))..))), the Tm in data set [1] amounted to 24.2 °C. Further, the folding enthalpy in data set [2] was -8.1 kcal/mol.
Turning to GTAAGCGAAAGCTCTAC ((((((....))).))), the Tm in data set [1] worked out at 32.2 °C. In data set [2], the folding enthalpy was -11.9 kcal/mol.
Take GTAAGCGAAAGCTGTTAC ((((((....)))..))): in data set [1], the Tm turned out to be 32.6 °C. Also, the folding enthalpy in data set [2] was -9.91 kcal/mol.
For GTAAGCGAAAGCTTAC ((((((....)))))) the same measures were 67.2 °C and -27.9 kcal/mol.
For GTAAGCGAAAGCTTATAC ((((((....)))..))), the Tm in data set [1] worked out at 39.1 °C. In addition, the folding enthalpy in data set [2] was -12.2 kcal/mol.
In the case of GTAAGGAAACTTAC (((((....))))), the Tm in data set [1] came to 37.9 °C. The folding enthalpy in data set [2] was -14.3 kcal/mol.
With GTAAGGGGAAACCCTTAC (((((((....))))))), the Tm in data set [1] turned out to be 54.8 °C. In addition, in data set [2], the folding enthalpy was -42.4 kcal/mol.
GTAAGTGGAAACACCTAC (((.(((....))).))): the Tm in data set [1] came out at 29.2 °C. The folding enthalpy in data set [2] is -16.8 kcal/mol.
Turning to GTAATACGAAAGTAGTAC (((.(((....))).))), in data set [1], the Tm was 42.5 °C. Besides, in data set [2], the folding enthalpy is -34.5 kcal/mol.
In the case of GTAATAGAAATATTAC ((((((....)))))), the Tm in data set [1] was determined as 32 °C. For the same sequence, in data set [2], the folding enthalpy is -16.6 kcal/mol.
For GTAATAGGAAACTATTAC (((((((....))))))), in data set [1], the Tm came to 45.5 °C. Also, in data set [2], the folding enthalpy was -37.2 kcal/mol.
Regarding GTAATCCGAAAGGATAC (((.(((....)))))), in data set [1], the Tm is 39.8 °C. For the same sequence, the folding enthalpy in data set [2] is -14.6 kcal/mol.
For the sequence GTAATCGAAAGATGGTAC ((((((....)))..))), in data set [1], the Tm worked out at 25 °C. For the same sequence, the folding enthalpy in data set [2] was -12.8 kcal/mol.
For the sequence GTAATCGAAAGATTTAC ((((((....))).))), in data set [1], the Tm worked out at 33.3 °C. Further, in data set [2], the folding enthalpy is -14.7 kcal/mol.
Regarding GTAATGGGAAACCATTAC (((((((....))))))), the Tm in data set [1] is 53.4 °C. The folding enthalpy in data set [2] is -45.5 kcal/mol.
In the case of GTAATTGGAAACAATTGC (.(((((....))))).), the Tm in data set [1] was 39.2 °C. Moreover, the folding enthalpy in data set [2] was -26.5 kcal/mol.
As for GTACAAACGAAAGTTTAC (((..(((....)))))), the Tm in data set [1] turned out to be 22.1 °C. In addition, the folding enthalpy in data set [2] was -8.86 kcal/mol.
The corresponding values for GTACAACCGAAAGGTTAC (((..(((....)))))) are 29.8 °C and -10.7 kcal/mol.
